Experimental findings from ChEMBL document CHEMBL2176905 (J Med Chem, 2012) are described below.

Structures can show the parent of a compound that is named as a salt. Active and inactive are the calls of the source. No cut-off for these calls is given here. Residues, ends and D or L forms follow the SMILES beside them. *: point of attachment. PhAc = O=C(Cc1ccccc1)*; Tfa = O=C(C(F)(F)F)*; NHBu = CCCCN*

The target in assay [1] is T1, Neutrophil elastase (Homo sapiens, UniProt P08246).
T1 sequence (P08246 whole entry): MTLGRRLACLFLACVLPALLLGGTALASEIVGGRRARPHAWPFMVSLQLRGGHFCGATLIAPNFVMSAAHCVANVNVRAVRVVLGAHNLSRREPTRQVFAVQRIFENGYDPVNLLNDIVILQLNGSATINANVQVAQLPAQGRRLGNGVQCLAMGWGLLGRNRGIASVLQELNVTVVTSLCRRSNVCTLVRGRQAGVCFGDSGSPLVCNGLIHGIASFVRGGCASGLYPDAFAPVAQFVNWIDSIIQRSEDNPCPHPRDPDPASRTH
The assay is described as follows: Inhibition of human neutrophil elastase.

Assay [2] concerns the target Pancreatic elastase (Sus scrofa) (UniProt P08419+P00772). The assay is described as follows: Inhibition of porcine pancreatic elastase assessed as hydrolysis of N-succinyl-Ala-Ala-Ala-p-nitroanilide at 100 uM incubated for 2 hrs measured for 20 mins by microplate reader analysis. The format is protein assay. The gist of the method:
(§1)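 Counter-screen in 0.1 M HEPES with 0.5 M NaCl, pH 7.25, 96-well format, duplicates. Chymotrypsin, trypsin and porcine pancreatic elastase were commercial; thrombin and plasminogen were purified in-house. Chromogenic substrate hydrolysis followed kinetically at 405 nm on a plate reader. Test compounds up to 100 μM maximum; AEBSF run as irreversible positive control with IC50 determined.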

Assay [3] addresses T1, Neutrophil elastase. The assay is described as follows: Inhibition of human neutrophil elastase assessed as hydrolysis of N-succinyl-Ala-Ala-Pro-Val-p-nitroanilide incubated for 2 hrs measured for 20 mins by microplate reader analysis. The method in brief:
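HNE (stock 2.8 μM in pH 5.5 acetate/0.5 M NaCl; final 30 nM) preincubated 2 h at 25 °C with inhibitor (final 0.5−50 μM, 7 concentrations) in 0.1 M HEPES, 0.5 M NaCl, pH 7.25, 5.5% DMSO. Suc-Ala-Ala-Pro-Val-pNA added (final 0.35 mM). Hydrolysis rate read kinetically at 405 nm, 25 °C, 20 min. Duplicates; IC50 derived.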

The target in assay [4] is T2, Prothrombin (Homo sapiens, UniProt P00734). As to the kind of experiment: Inhibition of thrombin assessed as hydrolysis of H-D-Pro-L-Phe-L-Arg-p-nitroanilide at 100 uM incubated for 2 hrs measured for 20 mins by microplate reader analysis. The method in brief:
as §1

For assay [5], the target named is T1, Neutrophil elastase. The assay is described as follows: Uncompetitive inhibition of human neutrophil elastase assessed as hydrolysis of N-succinyl-Ala-Ala-Pro-Val-p-nitroanilide incubated for 2 hrs measured for 20 mins by Dixon and Cornish-Bowden analysis. The method in brief: (§2)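 Mechanism study: HNE (final 30 nM) preincubated 2 h at 25 °C with inhibitor (final 5−20 μM, 3 concentrations) in 0.1 M HEPES, 0.5 M NaCl, pH 7.25, 5.5% DMSO. Suc-Ala-Ala-Pro-Val-pNA added at two final levels, 0.0875 or 0.35 mM. Rate followed at 405 nm, 25 °C, 20 min. Duplicates; Dixon and Cornish-Bowden plots.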

A short description of assay [6]: Inhibition of trypsin assessed as hydrolysis of H-D-Pro-L-Phe-L-Arg-p-nitroanilide at 100 uM incubated for 2 hrs measured for 20 mins by microplate reader analysis. The gist of the method:
as §1

For assay [7], the target named is T3, Cathepsin G (Homo sapiens) (UniProt P08311).
T3 sequence (whole entry): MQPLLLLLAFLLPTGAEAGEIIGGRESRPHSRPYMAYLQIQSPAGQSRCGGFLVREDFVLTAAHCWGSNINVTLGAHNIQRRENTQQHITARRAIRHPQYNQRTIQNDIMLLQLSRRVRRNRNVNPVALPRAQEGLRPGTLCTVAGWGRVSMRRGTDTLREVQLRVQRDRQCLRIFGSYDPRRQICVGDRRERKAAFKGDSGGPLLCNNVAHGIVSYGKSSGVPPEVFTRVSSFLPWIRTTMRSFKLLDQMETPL
As to the kind of experiment: Inhibition of cathepsin G assessed as hydrolysis of N-succinyl-Ala-Ala-Pro-Phe-p-nitroanilide at 100 uM incubated for 2 hrs measured for 20 mins by microplate reader analysis.

Assay [8] has as its target T4, Plasminogen (Homo sapiens, UniProt P00747). As to the kind of experiment: Inhibition of plasmin assessed as hydrolysis of H-D-Val-L-Leu-L-Lys-p-nitroanilide at 100 uM incubated for 2 hrs measured for 20 mins by microplate reader analysis. The method in brief: as §1
The nature of assay [9]: Inhibition of chymotrypsin assessed as hydrolysis of N-succinyl-Ala-Ala-Pro-Phe-p-nitroanilide at 100 uM incubated for 2 hrs measured for 20 mins by microplate reader analysis. The method in brief:
as §1

The target of assay [10] is T2, Prothrombin. As to the kind of experiment: Inhibition of thrombin assessed as hydrolysis of H-D-Pro-L-Phe-L-Arg-p-nitroanilide incubated for 2 hrs measured for 20 mins by microplate reader analysis. The gist of the method: as §1
Assay [11] deals with T1, Neutrophil elastase. As to the kind of experiment: Noncompetitive inhibition of human neutrophil elastase assessed as hydrolysis of N-succinyl-Ala-Ala-Pro-Val-p-nitroanilide incubated for 2 hrs measured for 20 mins by Dixon and Cornish-Bowden analysis. The method in brief:
as §2

Assay [12] is described as follows: Inhibition of trypsin assessed as hydrolysis of H-D-Pro-L-Phe-L-Arg-p-nitroanilide incubated for 2 hrs measured for 20 mins by microplate reader analysis. The method in brief: as §1
Assay [13] in a line: Inhibition of chymotrypsin assessed as hydrolysis of N-succinyl-Ala-Ala-Pro-Phe-p-nitroanilide incubated for 2 hrs measured for 20 mins by microplate reader analysis. The gist of the method: as §1
Assay [14] is described as follows: Inhibition of HIV protease. Also noted: species or system Human immunodeficiency virus.
The target of another assay is Pancreatic elastase (Sus scrofa, UniProt P08419+P00772). The assay is described as follows: Inhibition of porcine pancreatic elastase assessed as hydrolysis of N-succinyl-Ala-Ala-Ala-p-nitroanilide incubated for 2 hrs measured for 20 mins by microplate reader analysis. It is filed as protein assay. The gist of the method: (§3)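 Selectivity panel run in duplicate in 0.1 M HEPES with 0.5 M NaCl, pH 7.25. p-Nitroanilide release was followed kinetically at 405 nm, with inhibitor tested up to 100 μM maximum. Plasmin came from plasminogen purified in-house; porcine pancreatic elastase was commercial. IC50 values were determined.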

The next assay has as its target T5, Cathepsin G (Homo sapiens, UniProt P08311).
T5 sequence (P08311 whole entry): T3 sequence (whole entry)
The assay is described as follows: Inhibition of cathepsin G assessed as hydrolysis of N-succinyl-Ala-Ala-Pro-Phe-p-nitroanilide incubated for 2 hrs measured for 20 mins by microplate reader analysis.

The target in assay [15] is T4, Plasminogen. As to the kind of experiment: Inhibition of plasmin assessed as hydrolysis of H-D-Val-L-Leu-L-Lys-p-nitroanilide incubated for 2 hrs measured for 20 mins by microplate reader analysis. The method in brief:
as §3

T4 sequence (P00747 97-580 limits assumed): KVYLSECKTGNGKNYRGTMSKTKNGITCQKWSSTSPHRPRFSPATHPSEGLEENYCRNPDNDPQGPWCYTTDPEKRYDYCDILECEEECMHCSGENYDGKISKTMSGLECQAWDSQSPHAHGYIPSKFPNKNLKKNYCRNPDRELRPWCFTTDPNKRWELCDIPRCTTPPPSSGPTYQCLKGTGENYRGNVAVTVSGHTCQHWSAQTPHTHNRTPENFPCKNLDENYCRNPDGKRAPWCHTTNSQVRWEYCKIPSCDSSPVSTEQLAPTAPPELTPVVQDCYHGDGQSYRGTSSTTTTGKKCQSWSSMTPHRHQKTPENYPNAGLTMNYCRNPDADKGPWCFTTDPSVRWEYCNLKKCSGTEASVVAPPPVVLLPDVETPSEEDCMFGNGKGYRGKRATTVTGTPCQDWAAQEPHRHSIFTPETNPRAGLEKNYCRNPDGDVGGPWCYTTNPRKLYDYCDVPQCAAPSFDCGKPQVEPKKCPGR
T4 sequence (P00747 581-810 limits assumed): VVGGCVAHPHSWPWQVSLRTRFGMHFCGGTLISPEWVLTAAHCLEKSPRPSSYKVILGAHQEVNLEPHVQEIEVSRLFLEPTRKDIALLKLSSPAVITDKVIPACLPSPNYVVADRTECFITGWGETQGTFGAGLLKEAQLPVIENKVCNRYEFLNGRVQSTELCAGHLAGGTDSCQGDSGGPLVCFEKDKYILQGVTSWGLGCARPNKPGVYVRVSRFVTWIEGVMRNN

What is called IC50 is the concentration at which inhibition is half-maximal. `CCCCNC(=O)CC[Si](O)(O)[C@H](CC(C)C)NC(=O)[C@@H](NC(=O)Cc1ccc2ccccc2c1)[C@@H](C)CC` yielded an IC50 against Neutrophil elastase [1] of 0.3 µM.
As usually defined, the Ki is the dissociation constant of the complex between target and ligand, obtained from inhibition or displacement. For the molecule `CCCCNC(=O)CC[Si](O)(O)[C@H](CC(C)C)NC(=O)[C@@H](NC(=O)c1ccc2ccccc2c1)[C@@H](C)CC`, the inhibition result (in [2]; on Prothrombin [4]; in assay [6]; in [7]; at Plasminogen [8]; in assay [9]) was “inactive” in each case. Moreover, the half-maximal inhibitory concentration (IC50) on Neutrophil elastase [3] turned out to be 16 µM. For the same molecule, the inhibitory constant (Ki) on Neutrophil elastase [5] turned out to be 4 µM.
Regarding `CCCCNC(=O)CC[Si](O)(O)[C@H](CC(C)C)NC(=O)[C@@H](NC(=O)Cc1ccccc1)[C@@H](C)CC`, the inhibition result (in assay [2]; at Prothrombin [4]; in assay [6]; in [7]; on Plasminogen [8]; in assay [9]) was “inactive” each time. Moreover, the half-inhibitory concentration (IC50) at Neutrophil elastase [3] came to 38 µM. Further, the Ki at Neutrophil elastase [5] was 5 µM.
Consider `CCCCNC(=O)CC[Si](O)(O)[C@H](CC(C)C)NC(=O)[C@@H](NC(C)=O)[C@@H](C)CC`, for which, on Neutrophil elastase [3], the concentration for half-maximal inhibition (IC50) is above 200 µM.
Regarding `CCCCNC(=O)CC[Si](O)(O)[C@@H](CC(C)C)NC(=O)[C@@H](NC(=O)Cc1ccc2ccccc2c1)[C@@H](C)CC`, the inhibition result (in assay [2]; on Prothrombin [4]; in assay [6]; in [7]; at Plasminogen [8]; in assay [9]) was “inactive” each time. In addition, the IC50 was 18 µM at Neutrophil elastase [3] and 0.3 µM at Neutrophil elastase [1]. Moreover, the Ki at Neutrophil elastase [5] amounted to 3.5 µM.
Consider `CCCCNC(=O)CC[Si](c1ccccc1)(c1ccccc1)[C@H](CC(C)C)NC(=O)[C@@H](NC(=O)Cc1ccc2ccccc2c1)[C@@H](C)CC`, for which the inhibition result (in assay [2]; at Plasminogen [8]) was “inactive” throughout. The IC50 at Neutrophil elastase [3] is 14 µM; on Prothrombin [10], 92 µM; in [12] it was 58 µM; in assay [13], 110 µM. Further, the inhibition constant Ki on Neutrophil elastase [11] came to 13 µM.
On to `O=C(N[C@H]1c2ccccc2C[C@H]1O)[C@H](Cc1ccccc1)C[Si](O)(O)C[C@@H](Cc1ccccc1)C(=O)N[C@H]1c2ccccc2C[C@H]1O`, for which the inhibitory constant (Ki) in [14] came out at 0.0027 µM.
For the molecule `CCCCNC(=O)CC[Si](O)(O)[C@H](CC(C)C)NC(=O)[C@@H](NC(=O)C(F)(F)F)[C@@H](C)CC`, on Neutrophil elastase [3], the IC50 came out at 46 µM.
Still for that read-out and setting: the value for `CC[C@H](C)[C@H](NC(=O)Cc1ccc2ccccc2c1)C(=O)N[C@@H](CC(C)C)[Si](C)(O)O` was 39 µM.
For the molecule `Cl.NCCc1ccc(S(=O)(=O)F)cc1` [4-AMINOETHYLBENZENESULFONYL FLUORIDE HYDROCHLORIDE], the IC50 on Pancreatic elastase was 160 µM; at Cathepsin G, 250 µM; on Prothrombin [10], 62 µM; in [12], 10 µM; in [13], 12 µM; on Plasminogen [15], 240 µM.
`CCCCNC(=O)CNC(=O)[C@H](CC(C)C)NC(=O)[C@@H](NC(=O)Cc1ccccc1)[C@@H](C)CC` (PhAc-Ile-Leu-Gly-NHBu): the IC50 at Neutrophil elastase [3] is 51 µM.
On the same count and under the same terms, the value for `CCCCNC(=O)CNC(=O)[C@H](CC(C)C)NC(=O)[C@@H](NC(=O)C(F)(F)F)[C@@H](C)CC` (Tfa-Ile-Leu-Gly-NHBu) was above 200 µM; that for `CCCCNC(=O)CNC(=O)[C@H](CC(C)C)NC(=O)[C@@H](NC(C)=O)[C@@H](C)CC` (Ac-Ile-Leu-Gly-NHBu) was above 200 µM.
With `CCCCNC(=O)CNC(=O)[C@H](CC(C)C)NC(=O)[C@@H](NC(=O)Cc1ccc2ccccc2c1)[C@@H](C)CC`, the IC50 on Pancreatic elastase amounted to 55 µM; at Neutrophil elastase [3] it was 14 µM; on Prothrombin [10], 100 µM; in [12], 89 µM; in assay [13], 150 µM; at Plasminogen [15], 99 µM. In addition, in assay [7], the inhibition entry was “inactive”. Further, the Ki on Neutrophil elastase [11] amounted to 18 µM.
